GPR7 antagonist: antagonists of human GPR7 (neuropeptides B/W receptor 1). inhibition, % at 4.4 µM. GPR7-expressing cells, fluorescence antagonist assay. P48145. 290,000 tested, 1.1% active; in the data active means inhibition above about 16%, passing the limit was not always enough;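 further: cells stimulated with the agonist NPW; 0% = agonist with vehicle and 100% = vehicle without agonist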
CRFR2-BP antag: CRF-BP/CRF-R2 complex antagonism; HEK293 CRF-R2/CRF-BP, CRF-induced calcium fluorescence; inhibition, % at 11.8 µM; 350,000 tested, 0.59% active; AID 588475;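 active means inhibition of the ligand-induced calcium signal above about 50% at the single tested concentration, limit read from the data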
CRFR2-BP ag: CRF-BP/CRF-R2 complex agonism; HEK293 CRF-R2/CRF-BP, calcium dye fluorescence (FLIPR); percent of saturating CRF peptide response; activation, % at 13.2 µM; 350,000 tested, 0.46% active; AID 588473;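 active means activation of at least 50%, plus an integration ratio under a set limit after plate pattern correction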;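 further: plate controls were neutral control wells without compound for no effect and CRF at EC100 for full effect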
TRPML3 agonist: human mucolipin-3 channel agonism. HEK293 TRPML3-YFP, Fluo-8 calcium fluorescence; 100% = the carbachol control signal. activation, % at 3 µM. 220,000 tested, 0.29% active;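 active means activation above its plate's cutoff, the mean activation of the plate's test wells plus 3 SD, cut at about 12% in these data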;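 further: 0% = DMSO only wells and 100% = carbachol wells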
Target sequence (Q8TDD5 whole entry, looked up): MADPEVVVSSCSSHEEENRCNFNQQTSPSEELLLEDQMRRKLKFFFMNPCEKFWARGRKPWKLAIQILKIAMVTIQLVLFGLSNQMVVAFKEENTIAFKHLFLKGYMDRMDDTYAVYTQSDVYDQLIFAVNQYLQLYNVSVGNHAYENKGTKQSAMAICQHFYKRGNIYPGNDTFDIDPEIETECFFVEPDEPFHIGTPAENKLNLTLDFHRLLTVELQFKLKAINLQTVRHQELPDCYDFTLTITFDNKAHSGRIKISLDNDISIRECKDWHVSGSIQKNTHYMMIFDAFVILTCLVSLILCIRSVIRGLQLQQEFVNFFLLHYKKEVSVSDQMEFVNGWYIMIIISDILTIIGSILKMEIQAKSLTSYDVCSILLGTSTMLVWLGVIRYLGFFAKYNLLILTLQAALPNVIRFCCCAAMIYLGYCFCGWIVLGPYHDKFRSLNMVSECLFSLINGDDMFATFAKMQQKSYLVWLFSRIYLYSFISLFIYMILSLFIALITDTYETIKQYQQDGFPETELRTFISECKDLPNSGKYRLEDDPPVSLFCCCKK
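Test system – HEK293 line with stable expression of human TRPML3-YFP channel · Control set – carbachol 87 µM final as high control (100%), DMSO as low control (0%) · Signal – Fluo-8 calcium dye fluorescence, ex 470-495, em 515-575 nm · Incubation – 1-h 37 °C dye load, 5-s basal, 120-s post-compound reads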
TRPN1 ag: activates the zebrafish TRPN1 channel; HEK293 zebrafish TRPN1-YFP, Fluo-8 calcium fluorescence; 100% = response to 87 µM carbachol; activation, % at 3 µM; 220,000 tested, 0.18% active; AID 1424;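 active means activation above its plate's cutoff, the mean activation of test wells on that plate plus 3 SD, cut at about 19% in these data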;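 further: 0% = DMSO alone and 100% = 87 µM carbachol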
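Assay system: Zebrafish TRPN1-YFP in HEK293 cells | Incubation: Dye loading 1 h at 37 °C, then 30 min room temperature | Measured by: Kinetic Fluo-8 fluorescence, ex 470-495, em 515-575 nm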
The depositor's hits bear a star; ! = not confirmed by another sample. This is a sample that favours compounds with a hit; in the whole collection about 2% have one here.

Results for COC(=O)c1ccccc1S(=O)(=O)N1CCC(C(=O)OCc2ccc([N+](=O)[O-])cc2)CC1 ?
CRFR2-BP antag: 6.9; CRFR2-BP ag: 1.0

What do the screens show for `Cc1cc(Br)ccc1NC(=O)CN(C)C(=O)c1ccccc1OCc1c(C)noc1C`?
CRFR2-BP antag: 22.9; CRFR2-BP ag: -0.9

What do the screens show for `Cc1ccc(CNC(=O)c2cc(S(=O)(=O)N3CCOCC3)cn2C)cc1`?
GPR7 antagonist: -0.8; CRFR2-BP antag: 14.6; CRFR2-BP ag: -2.8

How did CCOC(=O)Cn1c(=N)n(CCOc2ccc3ccccc3c2)c2ccccc21 do in these assays?
GPR7 antagonist: 20.8*; CRFR2-BP antag: -36.9; CRFR2-BP ag: 3.3; TRPML3 agonist: 0.0; TRPN1 ag: 1.3

What do the screens show for `COc1ccccc1N1CCN(C(=O)CSc2nc(C)c(C)c(=O)[nH]2)CC1`?
GPR7 antagonist: -9.4; CRFR2-BP antag: -4.8; CRFR2-BP ag: 3.9; TRPML3 agonist: -0.2; TRPN1 ag: 0.0

Results for CN(Cc1ccc([N+](=O)[O-])cc1)c1ccccc1 ?
CRFR2-BP antag: 55.2*; CRFR2-BP ag: -6.0

Results for COc1cc(/C=C/CNC[C@H]2O[C@@H](n3ccc(N)nc3=O)[C@H](O)[C@@H]2O)ccc1O ?
CRFR2-BP antag: -11.8; CRFR2-BP ag: -0.9

What do the screens show for `CCN1CCc2c(OCC(=O)N3CCCc4ccccc43)cccc2C1=O`?
GPR7 antagonist: 1.4; CRFR2-BP antag: 1.5; CRFR2-BP ag: -0.8; TRPML3 agonist: 2.6; TRPN1 ag: 1.7

Results for Clc1ccc(-c2c[n+](Cc3ccc(Br)cc3)c3n2CCCCC3)cc1 ?
GPR7 antagonist: -0.8; CRFR2-BP antag: 6.4; CRFR2-BP ag: -1.3; TRPML3 agonist: -0.5; TRPN1 ag: -1.0

Results for CC(C)(C)c1ccc(OCC(=O)NNC(=O)CCc2ccccc2)cc1 ?
GPR7 antagonist: 7.0; CRFR2-BP antag: -10.3; CRFR2-BP ag: -1.0; TRPML3 agonist: -0.6; TRPN1 ag: -0.6

What do the screens show for `COC(=O)c1ccc(N(CC(=O)NC2CCCC2)C(=O)c2ccc(C)s2)cc1`?
GPR7 antagonist: 23.5; CRFR2-BP antag: 10.1; CRFR2-BP ag: -3.9

What do the screens show for `CCN(CC)c1ccc2cc(C=O)c(=O)oc2c1`?
GPR7 antagonist: 3.7; CRFR2-BP antag: -230.0; CRFR2-BP ag: 308.9; TRPML3 agonist: 19.4*; TRPN1 ag: 38.8*

What do the screens show for `CCN(CC)Cc1c(C)[nH]c2ccc(NC(C)=O)cc2c1=O`?
CRFR2-BP antag: 67.0*; CRFR2-BP ag: -0.1

Results for Cc1cc(S(=O)(=O)Nc2ccc(C(=O)NCC(C)(C)N3CCOCC3)cc2)ccc1F ?
GPR7 antagonist: -2.0; CRFR2-BP antag: 54.1*; CRFR2-BP ag: -0.5

What do the screens show for `CC(C)CC(c1nnnn1C(C)(C)C)N1CCN(C2CCCC2)CC1` (configuration not stated)?
GPR7 antagonist: 17.8*; CRFR2-BP antag: -2.2; CRFR2-BP ag: -1.0; TRPML3 agonist: 1.8; TRPN1 ag: -0.5

How did O=C(Nc1ccc(Cl)cc1)Nc1ccccc1C(=O)O do in these assays?
GPR7 antagonist: -6.9; CRFR2-BP antag: 4.9; CRFR2-BP ag: 1.7; TRPML3 agonist: 0.9; TRPN1 ag: 1.0

What do the screens show for `COCCSc1ccccc1C(=O)Nc1cc(C)cc(C)c1`?
GPR7 antagonist: -7.5; CRFR2-BP antag: 4.8; CRFR2-BP ag: -0.6; TRPML3 agonist: 0.0; TRPN1 ag: -1.5

Results for c1ccc(-c2ccc(C(c3ccccc3)n3ccnc3)cc2)cc1 (configuration not stated) ?
GPR7 antagonist: 35.6*!; CRFR2-BP antag: 9.8; CRFR2-BP ag: 2.4; TRPML3 agonist: -0.9; TRPN1 ag: -0.6

How did O=C(NCCc1ccccc1)C(c1cccs1)N(C(=O)c1csnn1)C1CC1 (configuration not stated) do in these assays?
GPR7 antagonist: 0.0; CRFR2-BP antag: 13.3; CRFR2-BP ag: -3.4; TRPML3 agonist: 0.0; TRPN1 ag: 0.0

Results for CC1(c2ccc(OC(F)F)cc2)NC(=O)N(CC(=O)NC2CCCCC2)C1=O (configuration not stated) ?
GPR7 antagonist: 6.6; CRFR2-BP antag: -11.3; CRFR2-BP ag: 3.9; TRPML3 agonist: 1.9; TRPN1 ag: 3.2

Results for C[C@@H]1CN([C@@H](C)CO)S(=O)(=O)c2ccc(Br)cc2O[C@@H]1CN(C)C(=O)c1ccncc1 ?
CRFR2-BP antag: 9.9; CRFR2-BP ag: -0.8

Results for Cc1cc(NC(=O)Cn2nc3c(cc2=O)CCCC3)ccc1Br ?
GPR7 antagonist: 0.7; CRFR2-BP antag: 54.9*; CRFR2-BP ag: 0.1; TRPML3 agonist: 0.0; TRPN1 ag: 0.1

Results for Cc1cccc(C)c1NC(=O)c1sccc1SCc1cccc(C(F)(F)F)c1 ?
GPR7 antagonist: 3.5; CRFR2-BP antag: 70.8*; CRFR2-BP ag: 12.0; TRPML3 agonist: 6.3; TRPN1 ag: 2.3

How did CC(NC=O)c1nc2ccccc2n1CCc1ccccc1 (configuration not stated) do in these assays?
GPR7 antagonist: -14.3; CRFR2-BP antag: 0.5; CRFR2-BP ag: -0.4

Results for CCOc1ccc(S(=O)(=O)N2CCCCC2)c2ccccc12 ?
GPR7 antagonist: -9.8; CRFR2-BP antag: 15.3; CRFR2-BP ag: 0.3; TRPML3 agonist: 61.6*; TRPN1 ag: -0.7

Results for N#Cc1nc(COc2ccc(Br)cc2)oc1N1CCN(Cc2ccccc2)CC1 ?
GPR7 antagonist: 29.0*; CRFR2-BP antag: -14.7; CRFR2-BP ag: 3.0; TRPML3 agonist: 0.7; TRPN1 ag: 0.5

How did CCc1ccc(CCC(=O)Nc2ccc(Br)cc2)o1 do in these assays?
GPR7 antagonist: -4.4; CRFR2-BP antag: -3.7; CRFR2-BP ag: -2.3

What do the screens show for `O=S(=O)(c1ccc2c(c1)CCN2)N1CCOCC1`?
CRFR2-BP antag: 0.6; CRFR2-BP ag: -0.4

Results for O=C(CN(c1cccc(C(F)(F)F)c1)S(=O)(=O)c1ccc(Cl)c([N+](=O)[O-])c1)NCc1ccccc1 ?
GPR7 antagonist: 40.9*; CRFR2-BP antag: -1.0; CRFR2-BP ag: 0.3; TRPML3 agonist: 0.6; TRPN1 ag: -0.6

Results for Cc1ccccc1/C=C/c1cc[n+](C)cc1 ?
GPR7 antagonist: -9.4; CRFR2-BP antag: -28.6; CRFR2-BP ag: 1.1; TRPML3 agonist: 0.2; TRPN1 ag: -0.1

How did N#CC(C#N)=C(Nc1ccc(F)cc1)SCc1cccc(F)c1 do in these assays?
GPR7 antagonist: 2.8; CRFR2-BP antag: 94.4*; CRFR2-BP ag: 105.0*; TRPML3 agonist: 20.8*; TRPN1 ag: 24.8*

Results for O=C(CN1CCN(S(=O)(=O)c2ccc(Cl)c(C(F)(F)F)c2)CC1)NC(=O)NC1CCCCC1 ?
CRFR2-BP antag: -12.0; CRFR2-BP ag: 3.3
